20 compounds from ChEMBL document CHEMBL1155318, “Discovery of novel phenethylpyridone derivatives as potent melanin-concentrating hormone 1 receptor antagonists” (Bioorg Med Chem Lett, 2009) can be followed below.

In series [1] the target is T1, Melanin-concentrating hormone receptor 1 (Homo sapiens, UniProt Q99705). Put plainly: Antagonistic activity against MCH1R expressed on CHOK1 cells assessed as intracellular calcium mobilization by FLIPR. The class given is functional, cell-based, CHO-K1.
T1 sequence (Q99705 whole entry): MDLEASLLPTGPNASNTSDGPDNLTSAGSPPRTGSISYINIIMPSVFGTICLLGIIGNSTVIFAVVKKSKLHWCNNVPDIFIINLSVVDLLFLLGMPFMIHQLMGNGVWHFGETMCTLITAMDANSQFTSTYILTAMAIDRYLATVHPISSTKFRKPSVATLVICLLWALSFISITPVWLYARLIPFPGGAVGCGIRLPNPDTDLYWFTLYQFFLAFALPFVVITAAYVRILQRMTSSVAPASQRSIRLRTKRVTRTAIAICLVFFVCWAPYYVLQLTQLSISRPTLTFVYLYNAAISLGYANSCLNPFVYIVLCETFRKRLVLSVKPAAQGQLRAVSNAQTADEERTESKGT
The target in the next series is Mu-type opioid receptor (Homo sapiens, UniProt P35372). In words: Inhibition of mu-type opioid receptor.
Mu-type opioid receptor, sequence (P35372 whole entry): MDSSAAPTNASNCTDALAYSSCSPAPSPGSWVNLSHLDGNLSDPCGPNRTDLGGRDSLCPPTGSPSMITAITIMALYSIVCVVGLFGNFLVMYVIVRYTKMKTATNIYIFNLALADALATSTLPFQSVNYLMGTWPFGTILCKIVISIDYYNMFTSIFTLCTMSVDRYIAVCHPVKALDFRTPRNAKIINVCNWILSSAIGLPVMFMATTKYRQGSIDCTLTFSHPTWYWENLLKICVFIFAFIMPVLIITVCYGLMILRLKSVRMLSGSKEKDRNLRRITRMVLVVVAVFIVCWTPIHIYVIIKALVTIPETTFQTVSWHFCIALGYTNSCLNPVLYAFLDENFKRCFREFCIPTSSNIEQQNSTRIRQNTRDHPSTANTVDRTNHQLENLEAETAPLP
Another series addresses Histamine H4 receptor (Homo sapiens, UniProt Q9H3N8). In words: Inhibition of histamine H4 receptor.
Series [2] deals with Voltage-gated inwardly rectifying potassium channel KCNH2 (Homo sapiens, UniProt Q12809). Put plainly: Inhibition of human ERG potassium channel 1.
Voltage-gated inwardly rectifying potassium channel KCNH2, sequence (Q12809 whole entry): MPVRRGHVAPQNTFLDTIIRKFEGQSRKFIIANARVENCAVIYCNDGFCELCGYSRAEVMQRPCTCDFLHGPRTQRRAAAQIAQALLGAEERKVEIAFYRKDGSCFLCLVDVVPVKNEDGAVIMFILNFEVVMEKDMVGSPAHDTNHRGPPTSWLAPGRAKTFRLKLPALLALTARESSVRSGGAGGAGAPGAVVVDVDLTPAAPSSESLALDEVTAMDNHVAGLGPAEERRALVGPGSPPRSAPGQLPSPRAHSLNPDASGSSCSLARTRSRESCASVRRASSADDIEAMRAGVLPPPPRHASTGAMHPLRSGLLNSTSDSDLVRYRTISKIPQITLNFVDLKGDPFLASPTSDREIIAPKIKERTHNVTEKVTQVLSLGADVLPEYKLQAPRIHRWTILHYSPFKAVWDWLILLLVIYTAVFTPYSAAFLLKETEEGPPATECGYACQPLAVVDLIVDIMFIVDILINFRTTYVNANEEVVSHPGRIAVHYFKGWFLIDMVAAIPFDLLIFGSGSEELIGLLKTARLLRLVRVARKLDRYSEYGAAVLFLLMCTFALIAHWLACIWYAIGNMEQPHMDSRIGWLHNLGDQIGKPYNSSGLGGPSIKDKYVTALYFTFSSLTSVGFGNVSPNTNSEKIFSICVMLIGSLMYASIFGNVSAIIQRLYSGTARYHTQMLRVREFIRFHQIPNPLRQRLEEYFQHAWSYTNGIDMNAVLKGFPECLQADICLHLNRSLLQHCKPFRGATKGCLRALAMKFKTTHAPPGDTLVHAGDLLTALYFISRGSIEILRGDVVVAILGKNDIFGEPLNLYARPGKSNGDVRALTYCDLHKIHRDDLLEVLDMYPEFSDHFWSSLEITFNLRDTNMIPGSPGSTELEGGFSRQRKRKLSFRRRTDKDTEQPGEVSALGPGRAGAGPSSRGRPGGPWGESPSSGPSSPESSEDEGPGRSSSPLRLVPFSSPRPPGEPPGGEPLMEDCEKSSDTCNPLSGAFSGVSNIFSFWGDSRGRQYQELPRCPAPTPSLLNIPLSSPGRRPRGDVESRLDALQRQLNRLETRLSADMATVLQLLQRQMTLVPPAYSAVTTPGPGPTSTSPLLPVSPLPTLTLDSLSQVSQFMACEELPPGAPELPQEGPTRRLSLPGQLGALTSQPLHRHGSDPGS
A short description of series [3]: Metabolic stability in mouse liver microsomes after 30 mmins. In kind it is ADME, Microsome. Particulars: read-out: Stability. Summed up: (§1)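 Hepatic microsomes (human or mouse) are incubated with compound for 30 min. The read-out is % of parent remaining. Values are means of n = 2.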
Background: Liver microsomes are vesicles of endoplasmic reticulum, rich in cytochrome P450 enzymes.

The target in another series is Histamine H2 receptor (Homo sapiens, UniProt P25021). Put plainly: Inhibition of histamine H2 receptor.
Histamine H2 receptor, sequence (P25021 whole entry): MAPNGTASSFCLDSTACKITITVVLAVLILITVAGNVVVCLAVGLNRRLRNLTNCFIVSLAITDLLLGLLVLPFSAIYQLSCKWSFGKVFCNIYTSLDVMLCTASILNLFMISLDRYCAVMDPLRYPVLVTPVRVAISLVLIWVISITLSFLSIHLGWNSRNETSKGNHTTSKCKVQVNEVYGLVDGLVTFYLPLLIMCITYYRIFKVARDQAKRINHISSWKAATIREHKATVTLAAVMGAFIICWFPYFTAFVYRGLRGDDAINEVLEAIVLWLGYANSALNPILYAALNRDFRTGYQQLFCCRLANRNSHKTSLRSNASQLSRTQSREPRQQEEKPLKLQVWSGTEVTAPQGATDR
A short description of series [4]: Inhibition of adrenergic alpha1 receptor.
The next series has as its target Histamine H3 receptor (Homo sapiens, UniProt Q9Y5N1). Put plainly: Inhibition of histamine H3 receptor.
The target in the next series is Adenosine receptor A2a (Homo sapiens, UniProt P29274). In words: Inhibition of adenosine receptor A2A.
Adenosine receptor A2a, sequence (P29274 whole entry): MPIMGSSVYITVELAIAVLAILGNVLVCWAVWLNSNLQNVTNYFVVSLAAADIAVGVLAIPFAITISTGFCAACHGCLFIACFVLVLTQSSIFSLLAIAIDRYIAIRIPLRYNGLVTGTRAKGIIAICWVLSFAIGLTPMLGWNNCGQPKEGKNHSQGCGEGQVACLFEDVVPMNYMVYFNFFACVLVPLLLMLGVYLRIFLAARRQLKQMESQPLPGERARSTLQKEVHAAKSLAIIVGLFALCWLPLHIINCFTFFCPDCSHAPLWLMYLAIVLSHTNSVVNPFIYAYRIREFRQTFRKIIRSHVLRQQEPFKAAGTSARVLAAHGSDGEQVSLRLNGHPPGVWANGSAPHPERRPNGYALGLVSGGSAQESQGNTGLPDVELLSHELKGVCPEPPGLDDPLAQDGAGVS
Series [5] deals with T1, Melanin-concentrating hormone receptor 1. Put plainly: Displacement of [125I]MCH from human recombinant MCH1R expressed on CHOK1 cell membrane. The class given is cell membranes, CHO-K1. An outline of the steps: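 Competition binding with [125I]MCH on membranes of CHO-K1 cells expressing human recombinant MCH-1R. Inhibition of radioligand binding is measured. Values are means of n = 2.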
Background: Loss of bound radioactivity is the signal in a displacement assay; it reports binding, not function.

Another series has as its target Histamine H1 receptor (Homo sapiens, UniProt P35367). Put plainly: Inhibition of histamine H1 receptor.
A short description of series [6]: Metabolic stability in human liver microsomes after 30 mmins. The class given is ADME, Microsome. Particulars: read-out: Stability. An outline of the steps:
as §1

The target of series [7] is Delta-type opioid receptor (Homo sapiens, UniProt P41143). In words: Inhibition of delta-type opioid receptor.
Delta-type opioid receptor, sequence (P41143 whole entry): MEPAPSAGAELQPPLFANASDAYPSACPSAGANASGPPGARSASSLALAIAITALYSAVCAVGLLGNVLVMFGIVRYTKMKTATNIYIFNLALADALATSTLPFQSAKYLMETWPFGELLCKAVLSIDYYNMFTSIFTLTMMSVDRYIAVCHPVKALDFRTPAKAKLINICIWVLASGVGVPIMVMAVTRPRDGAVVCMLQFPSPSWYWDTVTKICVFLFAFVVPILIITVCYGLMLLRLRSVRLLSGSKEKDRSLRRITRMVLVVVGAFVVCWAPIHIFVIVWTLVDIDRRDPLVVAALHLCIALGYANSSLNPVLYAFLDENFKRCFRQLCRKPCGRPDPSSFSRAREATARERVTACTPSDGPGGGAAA
The target in series [8] is Kappa-type opioid receptor (Homo sapiens, UniProt P41145). In words: Inhibition of kappa-type opioid receptor.
Kappa-type opioid receptor, sequence (P41145 whole entry): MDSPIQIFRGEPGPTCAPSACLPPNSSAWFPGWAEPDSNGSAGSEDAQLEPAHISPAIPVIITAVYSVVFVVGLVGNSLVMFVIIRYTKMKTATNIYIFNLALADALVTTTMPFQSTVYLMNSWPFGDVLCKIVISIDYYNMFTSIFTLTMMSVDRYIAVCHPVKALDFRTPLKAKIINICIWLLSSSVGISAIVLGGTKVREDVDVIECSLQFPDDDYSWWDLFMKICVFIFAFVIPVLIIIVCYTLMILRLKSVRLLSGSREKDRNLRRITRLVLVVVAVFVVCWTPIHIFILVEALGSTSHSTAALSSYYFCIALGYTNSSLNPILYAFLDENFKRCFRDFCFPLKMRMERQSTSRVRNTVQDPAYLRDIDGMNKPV
Series [9] addresses T2, Muscarinic acetylcholine receptor M1 (Homo sapiens, UniProt P11229).
T2 sequence (P11229 whole entry): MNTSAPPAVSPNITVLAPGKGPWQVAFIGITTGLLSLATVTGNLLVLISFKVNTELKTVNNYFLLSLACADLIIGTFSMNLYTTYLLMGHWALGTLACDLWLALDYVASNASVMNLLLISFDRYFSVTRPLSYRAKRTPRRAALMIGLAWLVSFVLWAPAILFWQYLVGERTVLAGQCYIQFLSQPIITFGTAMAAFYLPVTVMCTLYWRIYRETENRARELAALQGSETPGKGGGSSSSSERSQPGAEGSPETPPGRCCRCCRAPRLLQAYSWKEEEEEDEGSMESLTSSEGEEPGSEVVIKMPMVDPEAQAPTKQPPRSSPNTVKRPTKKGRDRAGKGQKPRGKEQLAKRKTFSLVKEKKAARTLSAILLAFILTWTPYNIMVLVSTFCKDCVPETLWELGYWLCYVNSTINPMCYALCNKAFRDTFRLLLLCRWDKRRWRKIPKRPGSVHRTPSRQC
Put plainly: Inhibition of muscarinic M1 receptor.

Histamine H4 receptor, sequence (Q9H3N8 whole entry): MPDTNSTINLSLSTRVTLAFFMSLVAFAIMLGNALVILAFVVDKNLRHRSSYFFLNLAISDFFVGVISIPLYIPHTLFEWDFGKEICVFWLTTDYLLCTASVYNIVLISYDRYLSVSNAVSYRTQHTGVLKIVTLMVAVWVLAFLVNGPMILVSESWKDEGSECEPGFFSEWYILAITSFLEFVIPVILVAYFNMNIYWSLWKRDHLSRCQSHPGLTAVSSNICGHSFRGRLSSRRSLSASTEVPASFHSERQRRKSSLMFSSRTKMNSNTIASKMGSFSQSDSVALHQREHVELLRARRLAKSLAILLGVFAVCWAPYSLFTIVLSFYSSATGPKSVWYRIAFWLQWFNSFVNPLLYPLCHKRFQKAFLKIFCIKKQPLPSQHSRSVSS
Histamine H3 receptor, sequence (Q9Y5N1 whole entry): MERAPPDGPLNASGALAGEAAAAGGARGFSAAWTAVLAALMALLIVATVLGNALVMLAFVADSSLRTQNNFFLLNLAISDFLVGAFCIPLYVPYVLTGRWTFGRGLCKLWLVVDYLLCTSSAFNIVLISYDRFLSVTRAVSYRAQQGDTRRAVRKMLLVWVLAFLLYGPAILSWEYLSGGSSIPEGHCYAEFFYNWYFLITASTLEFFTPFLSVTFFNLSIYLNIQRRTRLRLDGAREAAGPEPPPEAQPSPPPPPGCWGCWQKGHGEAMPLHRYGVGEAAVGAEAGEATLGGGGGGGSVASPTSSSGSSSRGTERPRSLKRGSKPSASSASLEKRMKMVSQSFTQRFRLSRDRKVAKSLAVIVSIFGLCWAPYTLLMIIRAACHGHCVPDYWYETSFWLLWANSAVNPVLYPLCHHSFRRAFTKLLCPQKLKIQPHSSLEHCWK
Histamine H1 receptor, sequence (P35367 whole entry): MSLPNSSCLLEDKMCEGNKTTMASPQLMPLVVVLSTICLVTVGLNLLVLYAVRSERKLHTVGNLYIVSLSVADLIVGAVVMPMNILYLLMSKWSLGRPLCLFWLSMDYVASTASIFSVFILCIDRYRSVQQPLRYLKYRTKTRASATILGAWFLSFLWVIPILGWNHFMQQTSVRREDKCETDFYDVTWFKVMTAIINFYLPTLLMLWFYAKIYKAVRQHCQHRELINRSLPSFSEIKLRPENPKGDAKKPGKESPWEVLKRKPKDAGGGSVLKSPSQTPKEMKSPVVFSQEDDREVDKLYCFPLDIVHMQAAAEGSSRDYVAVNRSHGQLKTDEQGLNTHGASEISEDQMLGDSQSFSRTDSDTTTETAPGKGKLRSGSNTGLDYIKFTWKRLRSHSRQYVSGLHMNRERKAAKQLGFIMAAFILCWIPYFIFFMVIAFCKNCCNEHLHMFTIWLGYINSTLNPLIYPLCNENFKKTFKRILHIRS

As for `CCCNCc1ccc(CCn2ccc(OCc3ccc(F)cc3)cc2=O)nc1`, the 50% inhibitory concentration (IC50) in [1] is 0.027 µM; on Mu-type opioid receptor, greater than 5 µM; on Histamine H4 receptor, greater than 5 µM; in [2] it was 5.1 µM; at Histamine H2 receptor it was greater than 5 µM; in [4], greater than 5 µM. Further, the IC50 against Histamine H3 receptor is greater than 5 µM; against Adenosine receptor A2a it was greater than 5 µM; in series [5], 0.007 µM; at Histamine H1 receptor, greater than 5 µM; in series [7], greater than 5 µM; in series [8], greater than 5 µM. In [9], this compound gave a half-maximal inhibitory concentration (IC50) greater than 5 µM. Besides, the values for the remaining at 30 min in series [3] and in series [6] were 93% and 91%, respectively.
In the case of `CCCNCc1ccc(CCn2ccc(OCc3ccc(F)cc3)cc2=O)cn1`, the remaining at 30 min was found to be 76% in [3] and 87% in series [6]. The IC50 in [5] was 0.011 µM.
Turning to `O=c1cc(OCc2ccc(F)cc2)ccn1-c1ccc(CN2CCCC2)cc1`, the IC50 in [5] was greater than 1 µM.
Take `O=c1cc(OCc2ccc(F)cc2)ccn1CCc1ccc(CN2CCCC2)cc1`: the remaining at 30 min in series [3] worked out at 39%; in series [6] it was 60%. For the same compound, in series [5], the half-maximal inhibitory concentration (IC50) was found to be 0.005 µM.
On the same counts, the results for `CCCN(CCC)Cc1ccc(CCn2ccc(OCc3ccc(F)cc3)cc2=O)cc1` are 1%, 1% and 0.0033 µM.
On the same counts, the results for `CCCNCc1ccc(COn2ccc(OCc3ccc(F)cc3)cc2=O)cc1` are 74%, 72% and 0.034 µM.
For `CCCN(Cc1ccc(CCn2ccc(OCc3ccc(F)cc3)cc2=O)cc1)C(C)C`, in that order: 1%, 4% and 0.0052 µM.
`O=c1cc(OCc2ccc(F)cc2)ccn1CCc1ccc(N2CCCC2)cc1`: the IC50 in series [5] is greater than 1 µM.
Turning to `CCN(CC)Cc1ccc(CCn2ccc(OCc3ccc(F)cc3)cc2=O)cc1`, the results for the remaining at 30 min in series [3] and in series [6] were 26% and 54%, respectively.
Turning to `CCCN(Cc1ccc(CCn2ccc(OCc3ccc(F)cc3)cc2=O)cc1)C1CCCC1`, the remaining at 30 min in series [3] and in series [6] was 1% throughout. Further, in series [5], the IC50 is 0.0035 µM.
`CCCNCc1ccc(CCn2ccc(OCc3ccc(F)cc3)cc2=O)cc1`: the IC50 in series [1] is 0.02 µM; against Mu-type opioid receptor it was greater than 5 µM; at Histamine H4 receptor, greater than 5 µM; against Histamine H2 receptor, greater than 5 µM; in series [4], greater than 5 µM; on Histamine H3 receptor, greater than 5 µM. The IC50 (at Adenosine receptor A2a; on Histamine H1 receptor; in [7]; in series [8]; in series [9]) was greater than 5 µM throughout. For the same compound, the remaining at 30 min came out at 62% in [3] and 85% in series [6].
Turning to `CCCN(CC)Cc1ccc(CCn2ccc(OCc3ccc(F)cc3)cc2=O)cc1`, the remaining at 30 min in [3] stood at 6%; in series [6] it was 26%. Further, the IC50 in [5] was found to be 0.0044 µM.
As to `O=c1cc(OCc2ccc(F)cc2)ccn1-c1cccc(OCCN2CCCC2)c1`, the IC50 in series [5] is greater than 1 µM.
`O=c1cc(OCc2ccc(F)cc2)ccn1Cc1cccc(OCCCN2CCCC2)c1`: the 50% inhibitory concentration (IC50) in series [5] is 0.03 µM.
Take `CCCN(C)Cc1ccc(CCn2ccc(OCc3ccc(F)cc3)cc2=O)cc1`: the remaining at 30 min came out at 22% in [3] and 58% in series [6]. The IC50 in [5] is 0.0035 µM.
As for `CCCN(CCF)Cc1ccc(CCn2ccc(OCc3ccc(F)cc3)cc2=O)cc1`, the remaining at 30 min in [3] and in series [6] was 0% in each case. Also, the concentration for half-maximal inhibition (IC50) in [5] came out at 0.011 µM.
`O=c1cc(OCc2ccc(F)cc2)ccn1Cc1cccc(OCCN2CCCC2)c1`: the IC50 in [5] came to 0.029 µM.
As for `CCCN(CCOC)Cc1ccc(CCn2ccc(OCc3ccc(F)cc3)cc2=O)cc1`, the remaining at 30 min in [3] and in series [6] was 0% each time. The half-maximal inhibitory concentration (IC50) in series [5] was 0.0054 µM.
`O=c1cc(OCc2ccc(F)cc2)ccn1-c1ccc(OCCN2CCCC2)cc1`: in series [5], the IC50 amounted to 0.0056 µM.
In the case of `CCCN(Cc1ccc(CCn2ccc(OCc3ccc(F)cc3)cc2=O)cc1)CC(C)C`, the remaining at 30 min in series [3] and in [6] was 0% throughout. The IC50 in series [5] was determined as 0.0049 µM.

One may read the IC50 as the midpoint of a concentration-inhibition curve.
